Measurements gathered from unrelated publications.
Each line is one published result; the experiments were not run side by side.
Tested at: 1 µM
CDK5: Cyclin-dependent kinase 5 (CDK5, Homo sapiens, UniProt Q00535)
CDK5 with p35: Cyclin-dependent kinase 5, with p35 (CDK5, Homo sapiens, UniProt Q00535)

Compound | target | test | quantity | result
C=CC(=O)N1CCC[C@@H](n2nc(-c3ccc(Oc4ccccc4)cc3)c3c(N)ncnc32)C1 | CDK5 | enzyme activity, inhibitor | inhibition | 10%
COc1ccc2oc(-c3ccc4nc(N)oc4c3)c/c(=N\c3ccccc3NC(=O)CCN)c2c1 | CDK5 with p35 | binding | remaining binding | 107%
C=CC(=O)N1CCC([C@@H]2CCNc3c(C(N)=O)c(-c4ccc(Oc5ccccc5)cc4)nn32)CC1 | CDK5 | enzyme activity, inhibitor | inhibition | 7%
C[C@H]1CC[C@H](n2c3cnccc3c3cnc(Nc4ccc5c(n4)CCN(C(=O)CO)C5)nc32)CC1 | CDK5 | binding, competition with immobilised ligand | remaining binding | 26%
CNS(=O)(=O)c1ccc(Nc2ncc(C(F)(F)F)c(N3CCC[C@](C)(O)C3)n2)c(C)c1 | CDK5 | binding, competition with immobilised ligand | remaining binding | 13%
CC(C)S(=O)(=O)c1ccc2nccc(Nc3ccc4sc(C5CCCC5)nc4c3)c2c1 | CDK5 with p35 | enzyme activity, inhibitor | activity vs control | 101%
CN1CCN(C(=O)c2ccc(NC(=O)Nc3ccc(N(C)c4ccnc(Nc5ccc(CS(C)(=O)=O)cc5)n4)cc3)cc2)CC1 | CDK5 | binding, competition with immobilised ligand | remaining binding | 91%
Cc1cc(S(=O)(=O)N[C@H]2CC[C@H](CN3CCN(c4ccc(C5CCC(=O)NC5=O)cc4F)CC3)CC2)ccc1Nc1ncc(C(F)(F)F)c(N2CCC[C@](C)(O)C2)n1 (some centres unmarked) | CDK5 | binding, competition with immobilised ligand | remaining binding | 29%
